Calls of active or inactive are those of the source. The rule behind the calls is not given here. Where a SMILES comes first, the peptide text is derived from it.
Experiments:
U-87 MG [1] = assay: Cytotoxicity against human U87 cells assessed as reduction in cell viability measured after 24 to 72 hrs in presence of human neutrophil elastase by PrestoBlue reagent based assay; format: functional; conditions: dose 100-400 µM, time 24-72 hrs; for Activity: U-87MG ATCC, DDE = dose-dependent effect; for CC50: read-out: LC50 (the source's name)
Outline: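 U87 cells cultured 48 h, medium changed to serum-free DMEM; prodrug (0–400 μM) plus human neutrophil elastase 0.68 μM added, 1 h incubation, then 10% serum added to stop enzyme and cells held 24, 48 or 72 h. Viability via resazurin (PrestoBlue), 30 min at 37 °C, fluorescence ex 560/em 590 nm.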

[2] = Prodrug activation assessed as human neutrophil elastase mediated DBNO release by EPR spectometric analysis
Outline: (§1)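 Human neutrophil elastase (20 nM final) with prodrug (300 μM final) in 50 mM HEPES, 150 mM NaCl, 5 mM CaCl2, 0.05% IGEPAL, pH 7.4, in capillaries at 37 °C; released stable nitroxide (TEMPO or DBNO) quantified by EPR against internal spectrometer calibration.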

U-87 MG [3] = assay: Cytotoxicity against human U87 cells assessed as reduction in cell viability at 400 uM measured after 48 hrs in absence of human neutrophil elastase by PrestoBlue reagent based assay; format: functional; conditions: U-87MG ATCC
Outline: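 U87 glioblastoma cells grown 48 h in DMEM/10% FBS, then switched to serum-free DMEM; prodrug (400 μM) added without elastase, serum restored to 10% after 1 h, cells kept 48 h at 37 °C. Viability by resazurin (PrestoBlue) reduction, 30 min at 37 °C, fluorescence ex 560/em 590 nm.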

[4] = Prodrug activation assessed as human neutrophil elastase mediated TEMPO release by EPR spectometric analysis; outline: as §1
U-87 MG [5] = assay: Induction of apoptosis in human U87 cells assessed as activation of caspase3/7 at 75 to 250 uM measured after 48 hrs in presence of human neutrophil elastase by luminescence based multimode microplate reader assay; format: functional, cell-based; conditions: U-87MG ATCC, dose 75-250 µM
Outline: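 U87 cells in serum-free DMEM given alkoxyamine (75, 150, 250 μM) plus HNE 0.68 μM for 1 h, then 10% serum added; sampled at 1, 3, 7, 24, 48 h. Caspase 3/7 read by lytic luminogenic substrate reagent, 15 min at room temperature, luminescence. Controls: HNE alone, cells alone, doxorubicin 2 μM.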

U-87 MG [6] = assay: Induction of apoptosis in human U87 cells assessed as phosphatidylserine translocation at 75 to 250 uM measured after 48 hrs in presence of human neutrophil elastase; format: functional, cell-based; conditions: U-87MG ATCC, dose 75-250 µM
Outline: (§2)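 Serum-free U87 exposure to alkoxyamine 75, 150 or 250 μM with HNE 0.68 μM for 1 h, then 10% serum; followed 1–48 h. Live-cell RealTime-Glo reagent added, 60 min at 37 °C: annexin V phosphatidylserine binding by luminescence, membrane loss by cell-impermeant DNA dye fluorescence (ex 485/em 530 nm). Controls: HNE alone, untreated cells, doxorubicin 2 μM.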

U-87 MG [7] = assay: Induction of apoptosis in human U87 cells assessed as reduction in cell membrane integrity at 75 to 250 uM measured after 48 hrs in presence of human neutrophil elastase; format: functional, cell-based; conditions: U-87MG ATCC, dose 75-250 µM; outline: as §2
U-87 MG [8] = assay: Cytotoxicity against human U87 cells assessed as cell viability at 100 to 400 uM measured after 24 to 72 hrs in absence of human neutrophil elastase by PrestoBlue reagent based assay; format: functional, U-87MG ATCC; conditions: dose 100-400 µM, time 24-72 hrs
Outline: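 U87 glioblastoma (DMEM, 10% FBS, 37 °C, 5% CO2) seeded 48 h, medium swapped to serum-free DMEM; prodrug 0–400 μM added without elastase, 1 h, then 10% serum restored; incubation 24, 48 or 72 h. Viability by resazurin-to-resorufin conversion (PrestoBlue, 1/10 volume, 30 min 37 °C), fluorescence ex 560/em 590 nm.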

[9] = Prodrug activation assessed as urokinase mediated TEMPO release

SMILES	Activity (U-87 MG [1])	CC50 (U-87 MG [1]) [µM]	Drug metabolism [2]	Activity (U-87 MG [3])	Drug metabolism [4]	Activity (U-87 MG [5])	Activity (U-87 MG [6])	Activity (U-87 MG [7])	Activity (U-87 MG [8]) [%]	Drug metabolism [9]
CC(ON(C(C)(C)C)C(C)(C)C)c1ccc(NC(=O)[C@@H](NC(=O)[C@@H]2CCCN2C(=O)[C@H](C)NC(=O)[C@H](C)NC(=O)CCC(=O)O)C(C)C)cc1 (some centres not stated) (HELM PEPTIDE1{[O=C(O)CCC(=O)[*:2]].A.A.P.V.[CC(ON(C(C)(C)C)C(C)(C)C)c1ccc(N[*:1])cc1]}$$$$V2.0)	Dde	150	Metabolite_Detected	–	–	–	–	–	–	–
CC(ON1C(C)(C)CCCC1(C)C)c1ccc(OC(=O)[C@@H](NC(=O)[C@@H]2CCCN2C(=O)[C@H](C)NC(=O)[C@H](C)NC(=O)CCC(=O)O)C(C)C)cc1 (some centres not stated) (HELM PEPTIDE1{[O=C(O)CCC(=O)[*:2]].A.A.P.V.[CC(ON1C(C)(C)CCCC1(C)C)c1ccc(O[*:1])cc1]}$$$$V2.0)	–	150	–	Active	Metabolite_Detected	–	–	–	–	–
CC(ON1C(C)(C)CCCC1(C)C)c1ccc(NC(=O)[C@@H](NC(=O)[C@@H]2CCCN2C(=O)[C@H](C)NC(=O)[C@H](C)NC(=O)CCC(=O)O)C(C)C)cc1 (some centres not stated) (HELM PEPTIDE1{[O=C(O)CCC(=O)[*:2]].A.A.P.V.[CC(ON1C(C)(C)CCCC1(C)C)c1ccc(N[*:1])cc1]}$$$$V2.0)	Dde	150	–	–	Metabolite_Detected	Active	Active	Active	100	Metabolite_Notdetected
CC(ON(C(C)(C)C)C(C)(C)C)c1ccc(OC(=O)[C@@H](NC(=O)[C@@H]2CCCN2C(=O)[C@H](C)NC(=O)[C@H](C)NC(=O)CCC(=O)O)C(C)C)cc1 (some centres not stated) (HELM PEPTIDE1{[O=C(O)CCC(=O)[*:2]].A.A.P.V.[CC(ON(C(C)(C)C)C(C)(C)C)c1ccc(O[*:1])cc1]}$$$$V2.0)	Dde	150	Metabolite_Detected	–	–	–	–	–	–	–

From ChEMBL document CHEMBL5143726, “Neutrophil Elastase-Activatable Prodrugs Based on an Alkoxyamine Platform to Deliver Alkyl Radicals Cytotoxic to Tumor Cells” (J Med Chem, 2022)
